The record followed here is ChEMBL document CHEMBL2169785, “Inhibition of Acyl-CoA: cholesterol acyltransferase (ACAT), overexpression of cholesterol transporter gene, and protection of amyloid β (Aβ) oligomers-induced neuronal cell death by tricyclic pyrone molecules” (J Med Chem, 2012).

pEC50, pIC50: −log10 of the molar value. Active and inactive are the calls of the source. No cut-off for these calls is given here.

The nature of data set [1]: Cytotoxicity against human MC65 cells by MTT assay. Format: cell-based. The following applies: read-out: TD50 (the source's name). Summed up: (§1)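 MC65 neuroblastoma cells carrying a tetracycline-repressible SβC gene (APP C99 fragment); induction causes intraneuronal Aβ oligomer accumulation and cell death after three days. Viability read by MTT. EC50 (median effective concentration for protection) and TD50 (median toxic concentration) derived; TI = TD50/EC50. Triplicate experiments, standard errors calculated.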
(Tetrazolium dyes change colour on reduction, which living cells bring about.)

Data set [2] in a line: Neuroprotective activity in […] human MC65 cells assessed as protection against APP-induced cell death by MTT assay. It counts as functional, cell-based. In outline: as §1
A short description of data set [3]: Therapeutic index, ratio of TD50 for human MC65 cells to EC50 for […] human MC65 cells. The conditions noted are these: read-out: TI. Format: cell-based. Summed up:
as §1

A further data set deals with Huh-7. Nature of the data set: Induction of ABCA1 mRNA expression in human HuH7 cells after 24 hrs. The following applies: Huh-7, 24 h. Format: functional, cell-based. Summed up:
(§2)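 Cells (MC65 or Huh-7) incubated 24 h with compound or mock medium. ABCA1 gene expression measured with a Gene Expression Assay and compared with mock-treated cells to derive EC50.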

The nature of data set [4]: Induction of ABCA1 mRNA expression in human MC65 cells after 24 hrs. Format: functional, cell-based. The following applies: MC65, 24 h. In outline: as §2
Data set [5] deals with T1, Sterol O-acyltransferase 1 (Homo sapiens, UniProt P35610).
T1 sequence (P35610 whole entry): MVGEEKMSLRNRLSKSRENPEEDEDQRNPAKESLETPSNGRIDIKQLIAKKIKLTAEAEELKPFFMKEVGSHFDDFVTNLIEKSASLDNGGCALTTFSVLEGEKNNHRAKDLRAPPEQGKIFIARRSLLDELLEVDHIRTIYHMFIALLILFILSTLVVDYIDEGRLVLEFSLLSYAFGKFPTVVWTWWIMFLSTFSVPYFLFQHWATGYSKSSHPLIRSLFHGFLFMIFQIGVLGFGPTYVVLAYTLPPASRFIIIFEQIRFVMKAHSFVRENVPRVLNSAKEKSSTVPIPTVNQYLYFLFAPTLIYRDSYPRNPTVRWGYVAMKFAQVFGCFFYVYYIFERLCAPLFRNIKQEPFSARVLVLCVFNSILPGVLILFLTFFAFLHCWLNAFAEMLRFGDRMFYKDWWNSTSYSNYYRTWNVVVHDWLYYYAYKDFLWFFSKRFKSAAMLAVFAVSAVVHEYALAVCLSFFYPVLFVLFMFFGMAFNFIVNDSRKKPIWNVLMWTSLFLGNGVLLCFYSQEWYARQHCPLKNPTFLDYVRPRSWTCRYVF
Nature of the data set: Inhibition of ACAT activity in human MC65 cells using NBD-cholesterol staining after 24 hrs by fluorescence assay.

Another data set relates to ACAT. Nature of the data set: Therapeutic index, ratio of TD50 for human MC65 cells to IC50 for ACAT activity in human MC65 cells. It counts as cell-based. The following applies: read-out: TI.
In another data set the test system is MC65. Nature of the data set: Neuroprotective activity in tetracycline-deprived human MC65 cells assessed as protection against APP-induced cell death up to 50 uM by MTT assay.

The term pEC50 denotes −log10 of the EC50, conventionally taken in molar units. Regarding `COc1ccc(CNCC(C)[C@H]2CCC3=Cc4c(cc(C)oc4=O)O[C@H]3C2)c2ccccc12` (stereo not given in full), the CC50 in data set [1] was determined as 15.3 µM. Further, in data set [2], the pEC50 is 6.21. Besides, the selectivity ratio in data set [3] stood at 24.6.

In the case of `Cc1cc2c(c(=O)o1)C=C1CC[C@H](C(C)CNC(=O)c3ccccc3O)C[C@@H]1O2` (stereo not given in full), the CC50 in data set [1] stood at 6.69 µM. In addition, in data set [2], the pEC50 was 5.20. In addition, the selectivity ratio in data set [3] is 1.07.

For `Cc1cc2c(c(=O)o1)C=C1CC[C@H](C(C)CNCc3cccc(O)c3)C[C@@H]1O2` (stereo not given in full), in data set [1], the CC50 was above 50 µM. Moreover, in data set [2], the negative logarithm of the EC50 (pEC50) was 5.33. Also, in data set [3], the selectivity ratio was above 10.7.

In general, pIC50 refers to −log10 of the IC50, conventionally taken in molar units. Lower therefore signals a large IC50. `Cc1cc2c(c(=O)o1)C=C1CC[C@H](C(C)Cn3cnc(N)c4ncnc3-4)C[C@@H]1O2` (stereo not given in full): the values for the pEC50 (in the data set with Huh-7; in data set [4]; in data set [2]) were 6.22, 6.05 and 6.92, respectively. Besides, in data set [5], the pIC50 is 5.92. In addition, in data set [1], the CC50 amounted to 39 µM. Further, the selectivity ratio with ACAT came out at 33; in data set [3] it was 325.

`CCCCCCCCCCC(C)(C)C(=O)Nc1c(OC)cc(OC)cc1OC`: the outcome in the data set with MC65 was inactive.

For `Cc1cc2c(c(=O)o1)C=C1CC[C@H](C(C)CNCc3ccc4c(c3)OCO4)C[C@@H]1O2` (mixture of isomers), the CC50 in data set [1] was above 50 µM. For the same compound, in data set [2], the pEC50 was 5.93. The selectivity ratio in data set [3] was above 42.4.

Consider `COc1cc(CNCC(C)[C@H]2CCC3=Cc4c(cc(C)oc4=O)O[C@H]3C2)cc(OC)c1O` (mixture of isomers), for which the CC50 in data set [1] is above 50 µM. For the same compound, the negative-log EC50 (pEC50) in data set [2] is 5.90. Besides, in data set [3], the selectivity ratio is above 39.7.

In the case of `Cc1cc2c(c(=O)o1)C=C1CC[C@H](C(C)CNCc3ccc(O)c4ccccc34)C[C@@H]1O2` (mixture of isomers), the pEC50 is 6.22 in the data set with Huh-7, 5.89 in data set [4] and 6.84 in data set [2]. For the same compound, the CC50 in data set [1] stood at 13.7 µM.

`Cc1cc2c(c(=O)o1)C=C1CC[C@H](C(C)CNCc3c(O)ccc4ccccc34)C[C@@H]1O2` (mixture of isomers): in data set [1], the CC50 is 26.4 µM. The negative-log EC50 (pEC50) in data set [2] is 6.70. The selectivity ratio in data set [3] came to 133.

For the compound `Cc1cc2c(c(=O)o1)C=C1CC[C@H](C(C)CNCc3cc(O)cc4ccccc34)C[C@@H]1O2` (mixture of isomers), in data set [1], the CC50 amounted to 18.2 µM. The pEC50 in data set [2] was 6.23. For the same compound, in data set [3], the selectivity ratio was 31.1.

Turning to `Cc1cc2c(c(=O)o1)C=C1CC[C@H](C(C)CNCc3ccc4cc(O)ccc4c3)C[C@@H]1O2` (mixture of isomers), in data set [1], the CC50 is 24.1 µM. Further, the negative logarithm of the EC50 (pEC50) in data set [2] was 6.34. Further, the selectivity ratio in data set [3] was determined as 52.5.

For the compound `CC(=O)Oc1ccccc1C(=O)NCC(C)[C@H]1CCC2=Cc3c(cc(C)oc3=O)O[C@H]2C1` (mixture of isomers), the CC50 in data set [1] worked out at 8.35 µM. The pEC50 in data set [2] was below 4.30.

For `Cc1cc2c(c(=O)o1)C=C1CC[C@H](C(C)CNCc3ccccc3)C[C@@H]1O2` (mixture of isomers), in data set [1], the CC50 turned out to be 37.3 µM. Further, the pEC50 in data set [2] is 5.49. Moreover, the selectivity ratio in data set [3] came to 11.5.

As for `Cc1cc2c(c(=O)o1)C=C1CC[C@H](C(C)CNCc3ccc(O)cc3)C[C@@H]1O2` (mixture of isomers), the pEC50 in the data set on Huh-7 is 6.22; in data set [4], 5.96; in data set [2] it was 7.15. Moreover, the CC50 in data set [1] is 37 µM.

As to `Cc1cc2c(c(=O)o1)C=C1CC[C@H](C(C)CNCc3ccc(OCCO)cc3)C[C@@H]1O2` (mixture of isomers), the CC50 in data set [1] is above 50 µM. Moreover, the pEC50 in data set [2] was 4.61. Also, in data set [3], the selectivity ratio was above 2.04.

Consider `Cc1cc2c(c(=O)o1)C=C1CC[C@H](C(C)CNCc3ccc(CO)cc3)C[C@@H]1O2` (mixture of isomers), for which the pEC50 in data set [4] was 5.60; in data set [2], 7.00. The compound further showed a pIC50 in data set [5] of 5.85. Moreover, the CC50 in data set [1] is above 50 µM. For the same compound, the selectivity ratio in the data set on ACAT was above 36; in data set [3], above 495.

For the compound `Cc1cc2c(c(=O)o1)C=C1CC[C@H](C(C)CNCc3ccc(C=O)cc3)C[C@@H]1O2` (mixture of isomers), in data set [1], the CC50 was 39.4 µM. Further, in data set [2], the pEC50 was 5.19. Besides, in data set [3], the selectivity ratio was 6.15.

In the case of `COC(=O)c1ccc(CNCC(C)[C@H]2CCC3=Cc4c(cc(C)oc4=O)O[C@H]3C2)cc1` (mixture of isomers), the CC50 in data set [1] was above 50 µM. Besides, the pEC50 in data set [2] is 6.11. The selectivity ratio in data set [3] is above 65.

Consider `Cc1cc2c(c(=O)o1)C=C1CC[C@H](C(C)CNCc3ccc(Cl)cc3)C[C@@H]1O2` (mixture of isomers), for which the CC50 in data set [1] is 48 µM. Besides, in data set [2], the pEC50 is 5.55. For the same compound, the selectivity ratio in data set [3] was 17.2.

`Cc1cc2c(c(=O)o1)C=C1CC[C@H](C(C)CNCc3ccc(C#N)cc3)C[C@@H]1O2` (mixture of isomers): the CC50 in data set [1] is above 50 µM. For the same compound, the pEC50 in data set [2] was below 4.30.

Turning to `Cc1cc2c(c(=O)o1)C=C1CC[C@H](C(C)CNCc3ccc(N(C)C)cc3)C[C@@H]1O2` (mixture of isomers), the CC50 in data set [1] is 38.2 µM. In addition, in data set [2], the negative logarithm of the EC50 (pEC50) was 5.36. For the same compound, the selectivity ratio in data set [3] was 8.76.

For the compound `Cc1cc2c(c(=O)o1)C=C1CC[C@H](C(C)CNCc3ccccc3O)C[C@@H]1O2` (mixture of isomers), the CC50 in data set [1] was determined as 30.7 µM. The pEC50 in data set [2] is 5.61. Further, the selectivity ratio in data set [3] amounted to 12.6.

`COc1cc(CNCC(C)[C@H]2CCC3=Cc4c(cc(C)oc4=O)O[C@H]3C2)ccc1O` (mixture of isomers): the CC50 in data set [1] is 26.3 µM. For the same compound, the pEC50 in data set [2] was 6.62. In data set [3], the selectivity ratio stood at 109.

As for `Cc1cc2c(c(=O)o1)C=C1CC[C@H](C(C)CNCc3ccc(O)c([N+](=O)[O-])c3)C[C@@H]1O2` (mixture of isomers), the CC50 in data set [1] is above 50 µM. Moreover, in data set [2], the pEC50 was 5.41. The selectivity ratio in data set [3] was above 13.

With `Cc1cc2c(c(=O)o1)C=C1CC[C@H](C(C)CNCc3ccc(O)c(Br)c3)C[C@@H]1O2` (mixture of isomers), the CC50 in data set [1] is above 50 µM. In data set [2], the pEC50 was 6.19. Further, the selectivity ratio in data set [3] was above 78.2.

As to `Cc1cc2c(c(=O)o1)C=C1CC[C@H](C(C)CNCc3ccc(O)c(F)c3)C[C@@H]1O2` (mixture of isomers), the results for the pEC50 in data set [4] and in data set [2] were 5.66 and 7.17, respectively. For the same compound, the pIC50 in data set [5] is 5.74. In addition, the CC50 in data set [1] was above 50 µM. For the same compound, the selectivity ratio was above 28 with ACAT and above 746 in data set [3].

Take `COc1ccc(CNCC(C)[C@H]2CCC3=Cc4c(cc(C)oc4=O)O[C@H]3C2)cc1O` (mixture of isomers): the CC50 in data set [1] is above 50 µM. The pEC50 in data set [2] was 5.81. The selectivity ratio in data set [3] was above 32.1.

`Cc1cc2c(c(=O)o1)C=C1CC[C@H](C(C)CNCc3ccc(OCc4ccccc4)c(OCc4ccccc4)c3)C[C@@H]1O2` (mixture of isomers): the CC50 in data set [1] worked out at 9.38 µM. In addition, the pEC50 in data set [2] was 6.18. Further, the selectivity ratio in data set [3] came to 14.2.

In the case of `COc1ccc(CNCC(C)[C@H]2CCC3=Cc4c(cc(C)oc4=O)O[C@H]3C2)cc1` (single isomer, unassigned), the CC50 in data set [1] is above 50 µM. In data set [2], the pEC50 is 5.56. Further, in data set [3], the selectivity ratio is above 18.1.
